Measured values published in ChEMBL document CHEMBL1140227, “Histone deacetylase inhibitors through click chemistry” (J Med Chem, 2008).

Columns and labels:
[1] = Growth inhibition of human Hs 578T cells at 10 uM relative to control; type: functional; conditions: values are per cent of control
In short: (§1)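 Single-dose preliminary screen in the NCI human cancer cell line panel, run by the NIH. Percent inhibition of cell line growth was calculated by comparison with untreated samples.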

[2] = tested on: MDA-MB-435; assay: Growth inhibition of human MDA-MB-435 cells at 10 uM relative to control; type: functional; conditions: values are per cent of control; in short: as §1
[3] = tested on: TK-10; assay: Growth inhibition of human TK10 cells; type: functional
In short: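 NCI five-dose screen, run by the NIH. Each drug was tested at five concentrations alongside a control, using two microtiter plates per cell line. SAHA was included as the standard.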

[4] = tested on: SF-539; assay: Growth inhibition of human SF539 cells at 10 uM relative to control; type: functional; conditions: values are per cent of control; in short: as §1
[5] = tested on: OVCAR-4; assay: Growth inhibition of human OVCAR4 cells at 10 uM relative to control; type: functional; conditions: values are per cent of control; in short: as §1
[6] = tested on: SF-295; assay: Growth inhibition of human SF295 cells at 10 uM relative to control; type: functional; conditions: values are per cent of control; in short: as §1
[7] = tested on: Melanoma cell; assay: cells; type: functional; conditions: Homo sapiens
[8] = tested on: MOLT-4; assay: Growth inhibition of human MOLT4 cells at 10 uM relative to control; type: functional; conditions: values are per cent of control; in short: as §1
[9] = tested on: Leukemia cell; assay: cells; type: functional; conditions: Homo sapiens
[10] = tested on: SNB-19; assay: Growth inhibition of human SNB19 cells at 10 uM relative to control; type: functional; conditions: values are per cent of control; in short: as §1
[11] = tested on: HL-60(TB); assay: Growth inhibition of human HL-60(TB) cells at 10 uM relative to control; type: functional; conditions: read-out: INH
In short: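 Single-dose cell line screen run by the NCI (NIH) in its human cancer cell line panel, which includes the leukemia line HL-60(TB). Percent growth inhibition was calculated by comparison with untreated samples.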

[12] = tested on: NCI-H23; assay: Growth inhibition of human NCI-H23 cells at 10 uM relative to control; type: functional; conditions: values are per cent of control; in short: as §1
[13] = tested on: PC-3; assay: Growth inhibition of human PC3 cells at 10 uM relative to control; type: functional; conditions: values are per cent of control; in short: as §1
[14] = tested on: HOP-62; assay: Growth inhibition of human HOP62 cells at 10 uM relative to control; type: functional; conditions: values are per cent of control; in short: as §1
[15] = cells; type: functional; conditions: Homo sapiens, Cancer cell lines
[16] = tested on: CCRF-CEM; assay: Growth inhibition of human CCRF-CEM cells at 10 uM relative to control; type: functional; conditions: values are per cent of control; in short: as §1
[17] = tested on: SK-MEL-28; assay: Growth inhibition of human SK-MEL-28 cells at 10 uM relative to control; type: functional; conditions: values are per cent of control; in short: as §1
[18] = cells; type: functional; conditions: Homo sapiens, Cancer cell lines; remark: listed apart in the source
[19] = Growth inhibition of human RPMI8266 cells at 10 uM relative to control; type: functional; conditions: values are per cent of control; in short: as §1
[20] = tested on: A549; assay: Growth inhibition of human A549 cells at 10 uM relative to control; type: functional; conditions: values are per cent of control; in short: as §1
[21] = tested on: HCT-116; assay: Growth inhibition of human HCT116 cells at 10 uM relative to control; type: functional; conditions: values are per cent of control; in short: as §1
[22] = tested on: OVCAR-5; assay: Growth inhibition of human OVCAR5 cells at 10 uM relative to control; type: functional; conditions: values are per cent of control; in short: as §1
[23] = tested on: TK-10; assay: Growth inhibition of human TK10 cells at 10 uM relative to control; type: functional; conditions: values are per cent of control
In short: (§2)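 Single-dose NCI human tumour cell line screen, run by the NIH. Percent inhibition of cell line growth was calculated by comparison with untreated samples.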

[24] = tested on: HOP-92; assay: Growth inhibition of human HOP92 cells at 10 uM relative to control; type: functional; conditions: values are per cent of control; in short: as §1
[25] = tested on: A498; assay: Growth inhibition of human A498 cells at 10 uM relative to control; type: functional; conditions: values are per cent of control; in short: as §1
[26] = tested on: UO-31; assay: Growth inhibition of human UO31 cells at 10 uM relative to control; type: functional; conditions: values are per cent of control; in short: as §2
[27] = tested on: MDA-MB-468; assay: Growth inhibition of human MDA-MB-468 cells at 10 uM relative to control; type: functional; conditions: values are per cent of control; in short: as §1
[28] = tested on: OVCAR-3; assay: Growth inhibition of human OVCAR-3 cells at 10 uM relative to control; type: functional; conditions: values are per cent of control; in short: as §1
[29] = tested on: 786-0; assay: Growth inhibition of human 786-0 cells at 10 uM relative to control; type: functional; conditions: values are per cent of control; in short: as §1
[30] = tested on: MDA-MB-231; assay: Growth inhibition of human MDA-MB-231 cells at 10 uM relative to control; type: functional; conditions: values are per cent of control; in short: as §1
[31] = tested on: IGROV-1; assay: Growth inhibition of human IGROV1 cells at 10 uM relative to control; type: functional; conditions: values are per cent of control; in short: as §1
[32] = tested on: DU-145; assay: Growth inhibition of human DU145 cells at 10 uM relative to control; type: functional; conditions: values are per cent of control; in short: as §1
[33] = biological target: Histone deacetylase 1 (Homo sapiens, UniProt Q13547); assay: Inhibition of human HDAC1
[34] = tested on: RXF 393; assay: Growth inhibition of human […] cells; type: functional

Histone deacetylase 1, sequence (Q13547 whole entry): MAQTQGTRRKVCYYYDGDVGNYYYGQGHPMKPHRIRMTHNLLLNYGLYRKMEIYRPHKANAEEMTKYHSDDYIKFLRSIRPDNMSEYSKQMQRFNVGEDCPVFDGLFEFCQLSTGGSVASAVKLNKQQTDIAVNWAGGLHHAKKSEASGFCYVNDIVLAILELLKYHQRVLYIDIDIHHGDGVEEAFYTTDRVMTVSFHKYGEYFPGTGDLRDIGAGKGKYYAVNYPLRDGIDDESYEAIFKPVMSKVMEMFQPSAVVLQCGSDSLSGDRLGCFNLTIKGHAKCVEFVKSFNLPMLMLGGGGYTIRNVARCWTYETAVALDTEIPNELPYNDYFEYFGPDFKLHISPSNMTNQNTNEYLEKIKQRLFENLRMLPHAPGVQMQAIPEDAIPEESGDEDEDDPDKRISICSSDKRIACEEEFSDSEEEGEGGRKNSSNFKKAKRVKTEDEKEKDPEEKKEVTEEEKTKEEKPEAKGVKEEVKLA

In the case of O=C(/C=C/c1cn(C/C=C/c2ccccc2)nn1)NO, the growth, % of control at 10 µM [1] is reported as 26%, the growth, % of control at 10 µM [2] is reported as 21.3% and the GI50 [3] is reported as 495 nM. The growth, % of control at 10 µM [4] was 5.16%, the growth, % of control at 10 µM [5] was 55.7% and the growth, % of control at 10 µM [6] was -55.5%. For the same molecule, the inhibition at 10 µM [7] was -43%, the growth, % of control at 10 µM [8] was -7.12% and the inhibition at 10 µM [9] was -6%. For the same molecule, the growth, % of control at 10 µM [10] was -12.4%, the growth, % of control at 10 µM [11] was -5.68% and the growth, % of control at 10 µM [12] was 21.4%. It also gave a growth, % of control at 10 µM [13] of 11%, a growth, % of control at 10 µM [14] of -31.7% and an inhibition at 10 µM [15] of -18%. The growth, % of control at 10 µM [16] was 9.16%, the growth, % of control at 10 µM [17] was -15% and the growth percent at 10 µM [18] was 8%. The growth, % of control at 10 µM [19] was -13.9%, the growth, % of control at 10 µM [20] was -8.94% and the growth, % of control at 10 µM [21] was -69%. For the same molecule, the growth, % of control at 10 µM [22] was 1.43%, the growth, % of control at 10 µM [23] was -8.37% and the growth, % of control at 10 µM [24] was -42%. For the same molecule, the growth, % of control at 10 µM [25] was -74.4%, the growth, % of control at 10 µM [26] was 0.73% and the growth, % of control at 10 µM [27] was 45.8%. It also gave a growth, % of control at 10 µM [28] of -16.2%, a growth, % of control at 10 µM [29] of -36.1% and a growth, % of control at 10 µM [30] of 20.9%. The growth, % of control at 10 µM [31] was -13.8%, the growth, % of control at 10 µM [32] was -28.7% and the IC50 [33] was 104 nM. For the same molecule, the GI50 [34] was < 10 nM.
